According to ChEMBL document CHEMBL1250467, “Design, synthesis, and anticonvulsant activity of new N-Mannich bases derived from spirosuccinimides and spirohydantoins” (Bioorg Med Chem, 2010):
The source made the active and inactive calls. The calls are words filed in the database; no cut-off is given here.

Assays:
Mus musculus [1] = assay: Anticonvulsant activity in CF1 albino mouse assessed as protection against electrically-induced seizure at 100 mg/kg, ip after 2 hrs by 6Hz psychomotor seizure test; type: functional, organism-based; parameters: dose 100 mg/kg
Method in brief: (§1)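 Male CF-1 mice, compound suspended in 0.5% methylcellulose/water, given ip at 100 mg/kg; four mice per time point (0.25, 0.5, 1, 2, 4 h). Corneal stimulation with 0.2 ms monopolar rectangular pulses at 6 Hz for 3 s from a constant-current device, mice manually restrained. A mouse counted as protected if normal exploratory behaviour resumed within 10 s; motor impairment was noted alongside.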

Mus musculus [2] = assay: Anticonvulsant activity in CF1 albino mouse assessed as protection against electrically-induced seizure at 100 mg/kg, ip after 0.5 hrs by 6Hz psychomotor seizure test; type: functional, organism-based; parameters: dose 100 mg/kg; method in brief: as §1
Mus musculus [3] = assay: Anticonvulsant activity in CF1 albino mouse assessed as protection against subcutaneous pentylenetetrazole-induced seizures at 300 mg/kg, ip after 4 hrs; type: functional, organism-based; parameters: dose 300 mg/kg
Method in brief: (§2)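 Male CF-1 mice; compounds suspended in 0.5% methylcellulose/water and injected ip at 30, 100 and 300 mg/kg. MES, scPTZ (pentylenetetrazole 85 mg/kg sc at the test time) and rotarod neurotoxicity were scored at 0.5 and 4 h. Value is the lowest dose active or toxic in half or more of the animals; signs such as ataxia or tremor were recorded.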

Mus musculus [4] = assay: Neurotoxicity in CF1 albino mouse at 300 mg/kg, ip after 4 hrs by rotarod test; type: toxicity, organism-based; parameters: dose 300 mg/kg, route intraperitoneal; conditions: in vivo; method in brief: as §2
Mus musculus [5] = assay: Anticonvulsant activity in CF1 albino mouse assessed as protection against electrically-induced seizure at 100 mg/kg, ip after 0.25 hrs by 6Hz psychomotor seizure test; type: functional, organism-based; parameters: dose 100 mg/kg; method in brief: as §1
Mus musculus [6] = assay: Anticonvulsant activity in CF1 albino mouse assessed as protection against subcutaneous pentylenetetrazole-induced seizures at 300 mg/kg, ip after 0.5 hrs; type: functional, organism-based; parameters: dose 300 mg/kg; method in brief: as §2
Mus musculus [7] = assay: Anticonvulsant activity in CF1 albino mouse assessed as protection against electrically-induced seizure at 100 mg/kg, ip after 4 hrs by 6Hz psychomotor seizure test; type: functional; method in brief: as §1
Mus musculus [8] = assay: Anticonvulsant activity in ip dosed CF1 albino mouse assessed as dose required to protect against maximal electroshock-induced seizures after 0.5 hrs; type: functional; method in brief: as §2
Mus musculus [9] = assay: Anticonvulsant activity in ip dosed CF1 albino mouse assessed as dose required to protect against maximal electroshock-induced seizures after 4 hrs; type: functional; method in brief: as §2
Mus musculus [10] = assay: Neurotoxicity in CF1 albino mouse at 300 mg/kg, ip after 0.5 hrs by rotarod test; type: toxicity, organism-based; parameters: dose 300 mg/kg, route intraperitoneal; conditions: in vivo; method in brief: as §2
Mus musculus [11] = assay: Anticonvulsant activity in CF1 albino mouse assessed as protection against electrically-induced seizure at 100 mg/kg, ip after 1 hr by 6Hz psychomotor seizure test; type: functional; conditions: route intraperitoneal; method in brief: as §1
Mus musculus [12] = assay: Neurotoxicity in ip dosed CF1 albino mouse assessed as dose required to cause toxicity after 4 hrs by rotarod test; type: organism-based; conditions: in vivo; method in brief: as §2
Mus musculus [13] = assay: Anticonvulsant activity in CF1 albino mouse assessed as protection against maximal electroshock-induced seizures at 300 mg/kg, ip after 4 hrs; type: functional, organism-based; parameters: dose 300 mg/kg; method in brief: as §2
Mus musculus [14] = assay: Anticonvulsant activity in CF1 albino mouse assessed as protection against maximal electroshock-induced seizures at 300 mg/kg, ip after 0.5 hrs; type: functional, organism-based; parameters: dose 300 mg/kg; method in brief: as §2
Mus musculus [15] = assay: Neurotoxicity in ip dosed CF1 albino mouse assessed as dose required to cause toxicity after 0.5 hrs by rotarod test; type: organism-based; conditions: in vivo; method in brief: as §2
Rattus norvegicus [16] = assay: Anticonvulsant activity in Sprague-Dawley rat assessed as protection against maximal electroshock-induced seizures at 30 mg/kg po after 0.25 hrs; type: functional
Method in brief: (§3)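 Male Sprague–Dawley rats, four per group, given 30 mg/kg orally as a 0.5% methylcellulose/water suspension. MES protection scored at 0.25, 0.5, 1, 2 and 4 h after dosing, motor impairment checked in parallel; data are the number of the four rats protected.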

[17] = Displacement of [3H]batrachotoxin from neurotoxin site 2 of voltage-gated sodium channel in rat forebrain tissue
Rattus norvegicus [18] = assay: Anticonvulsant activity in Sprague-Dawley rat assessed as protection against maximal electroshock-induced seizures at 30 mg/kg po after 1 hr; type: functional; method in brief: as §3
Rattus norvegicus [19] = assay: Anticonvulsant activity in Sprague-Dawley rat assessed as protection against maximal electroshock-induced seizures at 30 mg/kg po after 4 hrs; type: functional; method in brief: as §3
Rattus norvegicus [20] = assay: Anticonvulsant activity in Sprague-Dawley rat assessed as protection against maximal electroshock-induced seizures at 30 mg/kg po after 0.5 hrs; type: functional; method in brief: as §3
[21] = Neurotoxicity in po dosed Sprague-Dawley rat by rotarod test; type: toxicity, organism-based; conditions: in vivo
Method in brief: (§4)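 Male Sprague–Dawley rats dosed orally (0.5% methylcellulose/water suspension), groups of eight, tested at the previously estimated time of peak effect. Doses varied until at least three points lay in the 10–90% range of protection (MES, scPTZ) or minimal rotarod neurotoxicity. ED50/TD50 with 95% confidence intervals came from regression; PI = TD50/ED50.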

Rattus norvegicus [22] = assay: Anticonvulsant activity in Sprague-Dawley rat assessed as protection against maximal electroshock-induced seizures at 30 mg/kg po after 2 hrs; type: functional; method in brief: as §3
Rattus norvegicus [23] = assay: Anticonvulsant activity in po dosed Sprague-Dawley rat assessed as protection against subcutaneous pentylenetetrazole-induced seizures; type: functional; method in brief: as §4
Rattus norvegicus [24] = assay: Anticonvulsant activity in po dosed Sprague-Dawley rat assessed as time required to peak protection against seizures; type: functional
Rattus norvegicus [25] = species: Rattus norvegicus; assay: Protection index, ratio of TD50 for Sprague-Dawley rat by rotarod test to ED50 for Sprague-Dawley rat by maximal electroshock test; type: functional; method in brief: as §4
Rattus norvegicus [26] = assay: Anticonvulsant activity in Sprague-Dawley rat assessed as protection against subcutaneous pentylenetetrazole-induced seizures at 50 mg/kg po after 4 hrs; type: functional
Method in brief: (§5)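 Oral fixed dose of 50 mg/kg in male Sprague–Dawley rats (0.5% methylcellulose/water suspension), four rats per group. Pentylenetetrazole 70 mg/kg given sc at each test time (0.25, 0.5, 1, 2, 4 h); protection from clonic seizures counted per four rats, with motor impairment studied in parallel.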

Mus musculus [27] = assay: Anticonvulsant activity in ip dosed CF1 albino mouse assessed as dose required to protect against subcutaneous pentylenetetrazole-induced seizures after 4 hrs; type: functional; method in brief: as §2
Mus musculus [28] = assay: Anticonvulsant activity in ip dosed CF1 albino mouse assessed as dose required to protect against subcutaneous pentylenetetrazole-induced seizures after 0.5 hrs; type: functional; method in brief: as §2
Rattus norvegicus [29] = assay: Anticonvulsant activity in po dosed Sprague-Dawley rat assessed as protection against maximal electroshock-induced seizures; type: functional; method in brief: as §4
Rattus norvegicus [30] = assay: Anticonvulsant activity in Sprague-Dawley rat assessed as protection against subcutaneous pentylenetetrazole-induced seizures at 50 mg/kg po after 2 hrs; type: functional; method in brief: as §5
Rattus norvegicus [31] = assay: Anticonvulsant activity in Sprague-Dawley rat assessed as protection against subcutaneous pentylenetetrazole-induced seizures at 50 mg/kg po after 0.5 hrs; type: functional; method in brief: as §5
Rattus norvegicus [32] = assay: Anticonvulsant activity in Sprague-Dawley rat assessed as protection against subcutaneous pentylenetetrazole-induced seizures at 50 mg/kg po after 1 hr; type: functional; method in brief: as §5
Rattus norvegicus [33] = assay: Anticonvulsant activity in Sprague-Dawley rat assessed as protection against subcutaneous pentylenetetrazole-induced seizures at 50 mg/kg po after 0.25 hrs; type: functional, organism-based; parameters: dose 50 mg/kg; method in brief: as §5

Compound: O=C1CC2(CCc3ccccc3C2)C(=O)N1CN1CCN(Cc2ccccc2)CC1 (configuration not stated)
- Activity (Mus musculus [1]): inactive
- Activity (Mus musculus [2]): inactive
- Activity (Mus musculus [3]): inactive
- Activity (Mus musculus [4]): Non-toxic
- Activity (Mus musculus [5]): inactive
- Activity (Mus musculus [6]): inactive
- Activity (Mus musculus [7]): inactive
- Activity (Mus musculus [8]): 300 mg/kg
- Activity (Mus musculus [9]): 300 mg/kg
- Activity (Mus musculus [10]): Non-toxic
- Activity (Mus musculus [11]): 25%

Compound: O=C1NC2(CCc3ccccc3C2)C(=O)N1CN1CCN(c2ccc(F)cc2)CC1 (configuration not stated)
- Activity (Mus musculus [12]): 30 mg/kg
- Activity (Mus musculus [3]): inactive
- Activity (Mus musculus [6]): inactive
- Activity (Mus musculus [13]): inactive
- Activity (Mus musculus [14]): inactive
- Activity (Mus musculus [15]): 30 mg/kg

Compound: O=C1NC2(CCc3ccccc3C2)C(=O)N1CN1CCN(c2cccc(C(F)(F)F)c2)CC1 (configuration not stated)
- Activity (Mus musculus [12]): 30 mg/kg
- Activity (Mus musculus [3]): inactive
- Activity (Mus musculus [6]): inactive
- Activity (Mus musculus [8]): 300 mg/kg
- Activity (Mus musculus [15]): 100 mg/kg
- Activity (Mus musculus [9]): 30 mg/kg

Compound: O=C1NC(=O)C(c2ccccc2)(c2ccccc2)N1 [PHENYTOIN]
- Activity (Mus musculus [12]): 100 mg/kg
- Activity (Rattus norvegicus [16]): 25%
- Activity (Mus musculus [3]): inactive
- IC50 ([17]; read-out: IC50): 40 µM
- Activity (Rattus norvegicus [18]): 75%
- Activity (Mus musculus [6]): inactive
- Activity (Rattus norvegicus [19]): 75%
- Activity (Mus musculus [8]): 30 mg/kg
- Activity (Rattus norvegicus [20]): 100%
- TD50 [21]: > 100 mg/kg
- Activity (Rattus norvegicus [22]): 75%
- Activity (Mus musculus [15]): 100 mg/kg
- ED50 (Rattus norvegicus [23]): > 500 mg/kg
- Activity (Mus musculus [9]): 30 mg/kg
- Time (Rattus norvegicus [24]): 1 h
- PI (Rattus norvegicus [25]): >3.6

Compound: CCC1(C)CC(=O)NC1=O (configuration not stated) [ETHOSUXIMIDE]
- Activity (Mus musculus [4]): Non-toxic
- Activity (Rattus norvegicus [26]): inactive
- Activity (Mus musculus [27]): 300 mg/kg
- Activity (Mus musculus [13]): inactive
- Activity (Mus musculus [28]): 100 mg/kg
- Activity (Mus musculus [14]): inactive
- TD50 [21]: > 500 mg/kg
- ED50 (Rattus norvegicus [29]): > 500 mg/kg
- ED50 (Rattus norvegicus [23]): 167 mg/kg
- Activity (Rattus norvegicus [30]): 25%
- Activity (Mus musculus [10]): Non-toxic
- Activity (Rattus norvegicus [31]): 50%
- Activity (Rattus norvegicus [32]): 25%
- PI (Rattus norvegicus [25]): >2.99
- Activity (Rattus norvegicus [33]): inactive

Compound: O=C1CC2(CCc3ccccc3C2)C(=O)N1CN1CCN(c2ccccc2F)CC1 (configuration not stated)
- Activity (Mus musculus [3]): inactive
- Activity (Mus musculus [4]): Non-toxic
- Activity (Mus musculus [6]): inactive
- Activity (Mus musculus [13]): inactive
- Activity (Mus musculus [14]): inactive
- Activity (Mus musculus [15]): 300 mg/kg

Compound: O=C1NC2(CCc3ccccc3C2)C(=O)N1CN1CCOCC1 (configuration not stated)
- Activity (Rattus norvegicus [16]): inactive
- Activity (Mus musculus [4]): Non-toxic
- IC50 [17]: Not Active
- Activity (Rattus norvegicus [18]): 50%
- Activity (Mus musculus [27]): 100 mg/kg
- Activity (Mus musculus [28]): 100 mg/kg
- Activity (Rattus norvegicus [19]): 100%
- Activity (Mus musculus [8]): 30 mg/kg
- Activity (Rattus norvegicus [20]): 25%
- TD50 [21]: 400 mg/kg
- Activity (Rattus norvegicus [22]): 75%
- ED50 (Rattus norvegicus [29]): 10.7 mg/kg
- Activity (Mus musculus [15]): 100 mg/kg
- ED50 (Rattus norvegicus [23]): > 250 mg/kg
- Activity (Mus musculus [9]): 30 mg/kg
- Time (Rattus norvegicus [24]): 6 h
- PI (Rattus norvegicus [25]): >37.55
